Measured values: ChEMBL document CHEMBL2157876, “Identification of a 2-phenyl-substituted octahydrobenzo[f]quinoline as a dopamine D₃ receptor-selective full agonist ligand” (Bioorg Med Chem, 2012)

Assays:
D(3) dopamine receptor [1] = molecular target: T1, D(3) dopamine receptor (Homo sapiens, UniProt P35462); assay: Displacement of [3H]-N-methylspiperone from human dopamine D3 receptor expressed in HEK293 cells after 30 mins by scintillation counting; type: cell-based
[2] = Displacement of [3H]-N-methylspiperone from dopamine D2 like receptor in pig striatal homogenates after 30 mins by scintillation counting; type: tissue-based, Sus scrofa
[3] = Displacement of [3H]-SCH-23390 from dopamine D1 like receptor in pig striatal homogenates after 30 mins by scintillation counting; type: tissue-based, Sus scrofa
D(1A) dopamine receptor = D(1A) dopamine receptor (Homo sapiens, UniProt P21728); assay: Displacement of [3H]-SCH-23390 from human dopamine D1 receptor expressed in HEK293 cells after 30 mins by scintillation counting; type: cell-based
Homo sapiens [4] = species: Homo sapiens; assay: Selectivity ratio of Ki for human dopamine D3 receptor to Ki for human dopamine D2long receptor
How it was run: (§1)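 Membranes from HEK293 cells transiently expressing human receptors: D1 at ~2840 fmol/mg, D2Long at ~2500 fmol/mg, D3 at ~1980 fmol/mg. Buffer 50 mM Tris, 4 mM MgCl2, pH 7.4. […] 5 µM (+)-butaclamol for nonspecific binding. 30 min at 37 °C, filtration, scintillation.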

D(2) dopamine receptor = D(2) dopamine receptor (Homo sapiens, UniProt P14416); assay: Displacement of [3H]-N-methylspiperone from human dopamine D2long receptor expressed in HEK293 cells after 30 mins by scintillation counting; type: cell-based
Sus scrofa = species: Sus scrofa; assay: Selectivity ratio of Ki for dopamine D2 like receptor in pig striatal homogenates to Ki for dopamine D1 like receptor in pig striatal homogenates; type: tissue-based
How it was run: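 Porcine striatal homogenate in 50 mM HEPES, 4 mM MgCl2, pH 7.4. […] D2-like sites labelled with 0.2–0.4 nM [3H]N-methylspiperone plus 50 nM ketanserin to block 5-HT2A. Nonspecific binding with 5 µM (+)-butaclamol. 30 min at 37 °C, filtration, scintillation counting. Ki by Cheng-Prusoff from IC50. At least three experiments.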

D(3) dopamine receptor [5] = molecular target: T1, D(3) dopamine receptor; assay: Agonist activity at dopamine D3 receptor in human U2OS-D3 cells assessed as EA-tagged beta-arrestin translocation after 1.5 hrs by luminescence based beta-galactosidase assay relative to dopamine; type: functional, cell-based
Homo sapiens [6] = species: Homo sapiens; assay: Selectivity ratio of Ki for human dopamine D3 receptor to Ki for human dopamine D1 receptor; how it was run: as §1

Chain of D(1A) dopamine receptor (P21728 whole entry): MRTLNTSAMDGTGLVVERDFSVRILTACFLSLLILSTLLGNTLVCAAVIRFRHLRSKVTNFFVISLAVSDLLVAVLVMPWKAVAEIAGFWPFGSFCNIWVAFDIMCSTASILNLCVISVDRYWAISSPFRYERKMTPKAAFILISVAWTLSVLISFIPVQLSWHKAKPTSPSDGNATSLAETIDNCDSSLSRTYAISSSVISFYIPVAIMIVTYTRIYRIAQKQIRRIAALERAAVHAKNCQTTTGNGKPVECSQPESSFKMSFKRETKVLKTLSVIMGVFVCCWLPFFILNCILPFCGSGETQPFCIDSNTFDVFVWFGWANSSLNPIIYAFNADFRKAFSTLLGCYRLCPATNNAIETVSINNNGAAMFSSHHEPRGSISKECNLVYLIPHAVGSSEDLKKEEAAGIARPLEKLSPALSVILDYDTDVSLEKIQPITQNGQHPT
T1 sequence (P35462 whole entry): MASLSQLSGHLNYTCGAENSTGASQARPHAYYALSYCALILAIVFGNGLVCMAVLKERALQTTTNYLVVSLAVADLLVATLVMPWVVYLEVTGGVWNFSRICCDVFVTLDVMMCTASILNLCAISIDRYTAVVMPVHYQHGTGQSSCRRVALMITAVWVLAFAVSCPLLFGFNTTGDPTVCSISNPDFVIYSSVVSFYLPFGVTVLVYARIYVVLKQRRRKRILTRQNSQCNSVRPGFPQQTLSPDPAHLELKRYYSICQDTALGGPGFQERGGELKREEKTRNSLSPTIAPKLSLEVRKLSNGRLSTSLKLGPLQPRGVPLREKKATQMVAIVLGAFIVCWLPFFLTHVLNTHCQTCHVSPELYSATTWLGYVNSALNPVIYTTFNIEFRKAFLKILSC
Chain of D(2) dopamine receptor (P14416 whole entry): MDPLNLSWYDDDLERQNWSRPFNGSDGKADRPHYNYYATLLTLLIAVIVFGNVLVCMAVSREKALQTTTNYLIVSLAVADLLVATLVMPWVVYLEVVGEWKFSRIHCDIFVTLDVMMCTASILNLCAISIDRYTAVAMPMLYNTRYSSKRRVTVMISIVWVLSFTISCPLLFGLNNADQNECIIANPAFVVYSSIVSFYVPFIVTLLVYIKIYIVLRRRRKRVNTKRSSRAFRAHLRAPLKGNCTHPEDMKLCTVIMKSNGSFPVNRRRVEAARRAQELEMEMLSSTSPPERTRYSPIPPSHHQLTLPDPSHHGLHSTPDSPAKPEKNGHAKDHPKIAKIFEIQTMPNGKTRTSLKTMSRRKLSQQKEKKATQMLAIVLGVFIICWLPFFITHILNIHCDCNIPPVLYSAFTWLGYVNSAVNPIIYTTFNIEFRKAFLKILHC

Row | Compound | Ki (D(3) dopamine receptor [1]) [nM] | Ki [2] [nM] | Ki [3] [nM] | Ki (D(1A) dopamine receptor) [nM] | Ratio Ki (Homo sapiens [4]) | Ki (D(2) dopamine receptor) [nM] | Ratio Ki (Sus scrofa) | Emax (D(3) dopamine receptor [5]) [%] | Ratio Ki (Homo sapiens [6])
1 | Oc1ccc2c(c1O)C[C@@H](c1ccccc1)[C@@H]1CCNC[C@@H]21 | 210 | 180 | 8.2 | 47 |  |  |  |  | 
2 | CN1CCc2cc(Cl)c(O)cc2[C@@H](c2ccccc2)C1.O=C(O)/C(O)=C(/O)C(=O)O |  |  | 0.31 |  |  |  |  |  | 
3 | Oc1ccc([C@H]2CN[C@@H]3CCc4cc(O)c(O)cc4[C@H]3C2)cc1 (racemic) | 50 | 14 | 490 | 550 | 10 | 490 | 34 |  | 
4 | Oc1cccc([C@H]2CN[C@@H]3CCc4cc(O)c(O)cc4[C@H]3C2)c1 (racemic) |  | 29 | 580 |  |  |  | 20 |  | 
5 | Cc1ccc([C@H]2CN[C@@H]3CCc4cc(O)c(O)cc4[C@H]3C2)cc1 (racemic) |  | 56 | 810 |  |  |  | 14 |  | 
6 | Oc1cc2c(cc1O)[C@H]1C[C@@H](c3ccc(C(F)(F)F)cc3)CN[C@@H]1CC2 (racemic) |  | 150 | 2370 |  |  |  | 16 |  | 
7 | Oc1cc2c(cc1O)[C@H]1C[C@@H](c3ccccc3)CN[C@@H]1CC2 (racemic) |  | 30 | 930 |  |  |  | 31 |  | 
8 | CCCN1C[C@H](c2ccc(O)cc2)C[C@@H]2c3cc(O)c(O)cc3CC[C@H]21 (relative stereo) |  | 10 | 630 | 921 | 145 |  | 61 | 103 | 840
9 | Oc1cc2c(cc1O)[C@H]1c3ccccc3CN[C@@H]1CC2 (relative stereo) [DIHYDREXIDINE] |  | 200 |  |  |  |  |  |  | 
